Compound activity: PubChem, several laboratories
T cell modulator = T cell immune modulation candidate; response (vesicle binding), % at 7 µM; actives 0.068% (n = 330,000); 2C CD8+ T cell-vesicle binding, flow cytometry; stronger effect = lower value;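 active means response, share of CD8 T cells binding vesicles, and their 90th percentile fluorescence all below set limits, cut at about 80% in these data, passing the limit was not always enough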;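 further: values below 100% mean blocked vesicle binding to the CD8+ T cells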
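Material: 2C TCR transgenic mouse naive CD8+ T cells, MACS-purified. Also added: QL9-charged Drosophila Ld/ICAM-1/B7-1 vesicles. Timing: binding 1.5 h at 37 °C. Measured by: high-throughput flow cytometry with anti-B7-1 and anti-CD8 staining. Read-out: percent CD8+ FL2 mean versus row control. Controls: Unloaded micro-vesicles (low), QL9 vesicles with 0.7% DMSO (high).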
MC4R ag barr = human MC4R agonism via beta-arrestin; P32245; U2OS MC4R beta-arrestin complementation, luminescence; percent of melanotan II response, DMSO zero; activation, % at 8.9 µM; actives 0.98% (n = 360,000); AID 540308;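 active means activation above a per-plate cutoff, the mean activation of sample wells on that plate plus 3 SD, cut at about 8% in these data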
PGE2 EP2 inh = inhibitors of human EP2 prostaglandin E2 receptor. actives 0.52% (n = 260,000). inhibition, % at 25 µM. C6 glioma cells expressing human EP2, cAMP TR-FRET; cells stimulated with saturating PGE2. P43116;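 active means percent inhibition above 40 after rounding to a whole number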;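 further: rat C6 glioma host cells with rolipram phosphodiesterase inhibitor present; the protocol text gives 20 µM as final concentration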
Target sequence (P43116 whole entry, looked up): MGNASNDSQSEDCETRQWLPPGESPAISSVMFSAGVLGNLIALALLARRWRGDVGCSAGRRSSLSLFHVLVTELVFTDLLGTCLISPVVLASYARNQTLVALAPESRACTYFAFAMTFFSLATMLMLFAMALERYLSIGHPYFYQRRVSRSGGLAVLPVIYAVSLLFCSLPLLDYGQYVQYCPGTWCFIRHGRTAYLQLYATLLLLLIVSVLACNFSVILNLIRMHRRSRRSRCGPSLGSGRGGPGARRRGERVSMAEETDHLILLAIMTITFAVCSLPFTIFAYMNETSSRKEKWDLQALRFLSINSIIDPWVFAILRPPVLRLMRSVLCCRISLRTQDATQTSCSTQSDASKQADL
EP2 modulator = EP2 receptor (human) modulation; induction, % at 25 µM; actives 0.83% (n = 260,000); AID 940; EP2-expressing cells, cAMP HTRF FRET, PGE2 co-stimulation; P43116;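 active means compounds whose cAMP rise, as percent of the full-agonist control response, exceeds 60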;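 further: rat C6 glioma line stably carrying human EP2 under a CMV promoter; the protocol text gives 20 µM as final concentration; 100% = response of wells given 1 µM PGE2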
MC4R antagonist = blocks human MC4R cAMP signaling | actives 0.48% (n = 360,000) | P32245 | MC4R-expressing cells, MTII-stimulated cAMP, LANCE TR-FRET | inhibition, % at 6.5 µM;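 active means inhibition above its plate's cutoff, the mean of tested wells on that plate plus 3 SD, cut at about 29% in these data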;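 further: 0% = Melanotan II alone and 100% = Melanotan II plus saturating MCL0020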
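System: U2OS cells stably expressing human melanocortin 4 receptor (MC4R). Reagent: Melanotan II challenge after compound preincubation. Doses: 6.5 µM. Times: 30-min compound, 1-h challenge, 1-h detection, room temperature. Measured by: TR-FRET with Eu-cAMP and labeled anti-cAMP, 671 nm. Replicates: singlicate.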
Granule exo inh = blocks lytic granule exocytosis; TALL-104 LAMP-1 surface exposure, flow cytometry; cells stimulated with thapsigargin and PMA; inhibition, % at 10 µM; actives 0.66% (n = 360,000); AID 651702;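 active means inhibition above about 55%, limit read from the data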
EP2 confirm = human EP2 receptor cAMP induction, negative in counter-screens | shares compounds with EP2 modulator | C6 glioma EP2 cells, cAMP HTRF induction; plus low (about EC15) PGE2 agonist | calls only at 20 µM (by protocol) | actives 47% (n = 1,300);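 active means cAMP induction above 50% in the main assay while under 30% in all four parallel counter assays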;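 further: rat C6 glioma cells stably expressing human EP2 receptor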
The depositor's hits bear a star; i = inactive; · = no result shown; + = active, no number; ! = not confirmed by another sample. A selection: hits, their analogues and other compounds. The true share with any hit is near 2.6%.

SMILES	T cell modulator	MC4R ag barr	PGE2 EP2 inh	EP2 modulator	MC4R antagonist	Granule exo inh	EP2 confirm
COC(=O)c1ccccc1NC(=O)c1cnn2c(C(F)F)cc(C3CC3)nc12	196	0	13	76*	-1	0	i
Cc1cccc(N(Cc2cc(=O)[nH]c3ccccc23)C(=O)CCl)c1	295	4	·	·	0	2	·
COCCNC(=O)Cn1ncc2ccsc2c1=O	706	0	15	13	5	3	·
COc1ccc(/C=C/C2=CC(C)(C)NC(=S)N2)cc1OC	410	-1	6	-63	-9	1	·
O=S(=O)(O)c1ccc2c(N=Nc3c(O)ccc4ccccc34)cccc2c1	·	·	41*	75*	·	·	i
O=C(O)COc1cccc(NC(=O)c2ccccc2)c1	591	-1	7	96*	10	1	+
COC(=O)c1[nH]c2ccccc2c1NS(=O)(=O)c1ccc(F)c(C)c1	144	-3	4	77*	-1	-2	+
COc1ccc(C(=O)N2CCOC23CCN(c2ncccn2)CC3)cc1	338	-2	5	-5	-4	0	·
Cc1ccc2nc(SCC(=O)NCc3ccco3)c(C)cc2c1	546	-2	7	69*	-3	7	+
COC(=O)c1nn(-c2cccc(C(F)(F)F)c2)ccc1=O	408	-1	·	·	2	17	·
Cc1ccc(-c2csc(Nc3ccc(C(=O)O)cc3)[n+]2Cc2ccccc2)cc1	490	2	4	76*	-5	26	+
Cc1cc2cc3c(cc2nc1SCC(=O)OC(C)C)OCO3	·	0	·	68*	6	-1	+
CCOc1ccccc1C(=O)NCCNC(=O)c1ccccc1OCC	225	-1	·	·	2	10	·
Cc1cc(C)n(-c2cc(C(C)(C)C)nc3c(-c4ccccc4)cnn23)n1	502	5	4	0	6	3	·
CCC(C)N(C)C(=O)c1cc2ccccc2c(-c2ccccc2Cl)n1 (configuration not stated)	806	0	8	70*!	2	-9	i
O=C(c1ccc(F)cc1)C(CN1CCOCC1)c1ccccc1 (configuration not stated)	756	-1	8	25	19	9	·
COc1ccccc1N1CC(C(=O)NCC2COc3ccccc3O2)CC1=O (configuration not stated)	432	-1	·	·	3	6	·
COc1cc(-c2nc(-c3cccc(C(F)(F)F)c3)no2)cc(OC)c1OC	136	-1	7	72*	4	0	+
Cc1ccc(O)c(C2=Nc3ccccc3N=C(c3cccs3)C2)c1	198	-1	-1	69*	2	3	i
COc1cc(C(=O)OCC(=O)Nc2ccccc2C(=O)NC2CC2)c([N+](=O)[O-])cc1OC	179	-1	·	·	6	0	·
CC1=C[N+](=O)c2ccccc2[N+]1=O	·	·	10	107*	·	·	i
COc1cc(/C=N/NC(=O)c2ccc(CSc3nncn3C)cc2)ccc1OCC(=O)N1CC(C)OC(C)C1 (configuration not stated)	277	-2	12	3	-2	-5	·
Fc1ccc(Oc2nc(-c3ccccc3)nnc2C(F)(F)F)cc1	325	-1	11	69*	12	2	+
O=C(O)C1CCCCC1C(=O)Nc1ccccc1Cl (configuration not stated)	214	-1	5	8	-1	1	·
Cc1ccc(C(=O)N/N=C\c2ccc(OC(=O)c3cccc(F)c3)cc2)cn1	191	0	·	·	-7	-1	·
SMILES	T cell modulator	MC4R ag barr	PGE2 EP2 inh	EP2 modulator	MC4R antagonist	Granule exo inh	EP2 confirm
CCOc1ccc2oc(C(=O)OCC(=O)N3C(C)CCCC3C)c(C)c2c1 (configuration not stated)	262	-2	·	·	3	-5	·
COc1ccccc1/C=C/C(=O)OCC(=O)Nc1ccccc1Sc1ccccc1	74	-1	8	71*	-6	-4	+
CCSc1ncnc2c1oc1ccccc12	334	0	3	37	-2	-1	·
Cc1noc(C)c1CSc1ncnc2sc(C)c(C)c12	207	0	6	63*	-4	-2	+
CCc1ccc(C(=O)COC(=O)c2cnc(C)cn2)cc1	194	-2	1	22	5	1	·
CC(C)C(=O)c1cc2c(cc1NC(=O)c1ccccc1)OCCO2	391	1	3	71*	13	3	+
Cc1cccc(C)c1N1CCN(c2ccc3nnc(C(F)(F)F)n3n2)CC1	232	4	4	70*	3	-3	+
CCCSc1nc(N2CCCC2)c2c(c1C#N)CC(C)(C)OC2	273	-3	11	66*	16	2	+
Nc1ccn(CCCN2CCN(Cc3cccc4ccccc34)CC2)c(=O)n1	·	1	·	·	5	-1	·
Cc1cccc(C)c1N(CC(O)Cn1c2ccccc2c2ccccc21)S(C)(=O)=O (configuration not stated)	454	2	5	-12	13	16	·
COc1ccccc1-c1nc2cc(Cl)ccc2c(=O)n1O	94	0	·	·	-2	5	·
COc1cccc(-c2cc(C(=O)Nc3cccnc3Cl)no2)c1	264	-2	·	·	0	-5	·
Cn1nnnc1SCC(=O)Nc1nc(-c2ccc(Cl)cc2)cs1	·	·	11	-46	·	·	·
COC(=O)[C@]1(C)CCC(c2ccc(C)cc2)=C(CC(=O)O)C1	·	·	8	3	·	·	·
O=S(=O)(Nc1ncnc2sc3c(c12)CCC3)c1ccc(Cl)s1	285	-1	17	-4	5	7	·
Cn1nc(C(F)(F)F)c2cc(C(=O)Nc3ccc(F)cc3)sc21	294	1	17	-28	21	12	·
O=C1CCCc2ccccc2N1Cc1c(Cl)cccc1Cl	189	2	9	72*	8	0	+
